Assay outcomes (PubChem BioAssay)
CAL PDZ FP-1 – untagged CAL PDZ binding inhibitors, primary screen, biochemical, fluorescence polarization, HTS. Golgi-associated PDZ and coiled-coil motif-containing protein (Homo sapiens), Q9HD26. purified CAL PDZ, TMR-peptide fluorescence polarization, 1 h. inhibition, % at 24.9 µM. 0.92% of 300,000 active. AID 602252, 2012;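 active = mean inhibition of at least 30% with at least half of replicates also reaching 30%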;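 note: 0% = DMSO neutral control and 100% = excess unlabeled competitor peptide PRC23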
CFTR F508del cor – F508del CFTR correction, initial screen, CFBE line, single point; CFBE cells, YFP halide quenching; stimulated with forskolin plus potentiator P3; % fluorescence drop versus neutral controls; AID 720511, 2013; activity (quench increase), % at 7.58 µM; 0.36% of 350,000 active;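 active = mean added fluorescence quench of at least 8% versus neutral control, with both replicates also reaching 8%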;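 note: cells transiently co-express mutant CFTR-F508del with the halide-sensitive YFP; corrector assay measuring rescue of mutant channel to the surface after 24 h compound exposure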
miR-122 sensor – miR-122 Renilla sensor signal increase in Huh7, primary screen, miR-122 inhibitor project, cell-based, single point, plate reader; Huh7 miR-122 Renilla luciferase sensor, 48 h; neutral wells = 0, positive control = 100; activation (reporter increase), % at 12.5 µM; 0.3% of 340,000 active; AID 602342, 2012;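 active = mean replicate activation score at least 90 and every replicate individually at or above 90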;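 note: higher luciferase means less miR-122 activity so hits act as miR-122 inhibitors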
ARNT TACC3 PPI – disruptors of ARNT/TACC3 protein interaction, primary screen, biochemical, AlphaScreen, single concentration; 0.66% of 390,000 active; AlphaScreen His-ARNT PAS-B/GST-TACC3 binding, luminescence; TACC3 fragment carries E629A point mutation; inhibition, % at 9.99 µM; Transforming acidic coiled-coil-containing protein 3 (Homo sapiens), Q9Y6A5;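 active = mean inhibition of replicates at least 50% and at least half of replicates each reaching 50%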;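 note: 0% = complete ARNT plus TACC3 wells and 100% = ARNT alone without TACC3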
CAL PDZ FP-2 – CAL PDZ peptide-binding inhibitors, primary screen, biochemical, fluorescence polarization, Cer-tagged CAL PDZ, HTS | Golgi-associated PDZ and coiled-coil motif-containing protein (Homo sapiens), Q9HD26 | purified CAL PDZ, TMR-peptide fluorescence polarization, 1 h | inhibition, % at 20 µM | 0.02% of 330,000 active;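 active = highest replicate inhibition of at least 40%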;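 note: plate controls were DMSO neutral control wells for no effect and unlabeled competitor peptide control wells for full effect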
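Test system: purified CerCALP PDZ construct; Compound dosing: one concentration, 20 µM compound; Also added: TMR-labelled reporter peptide T*-PRC34 bound in PDZ groove; Read-out: inhibition from polarization loss; Controls: unlabelled peptide and DMSO controls; Signal: FP readout, S and P plane fluorescence; Incubation: 1 h at RT.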
PGC1a acetyl inh – inhibitors of PGC1a acetylation signal, primary screen, cell-based, U2OS, AlphaScreen, inhibitor mode; AlphaScreen anti-acetyl-lysine; with virally co-expressed GCN5 acetyltransferase; inhibition, % at 15.6 µM; 0.17% of 350,000 active;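 active = every replicate shows inhibition of at least 40%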;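 note: 0% = neutral control wells and 100% = positive control wells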
Numbers without * were called inactive; x = no result shown; + = active, no number; [ ] = another dose, or the depositor's remark. Hits are enriched below; roughly 1.7% of the tested compounds scored in any of these assays.

SMILES	CAL PDZ FP-1	CFTR F508del cor	miR-122 sensor	ARNT TACC3 PPI	CAL PDZ FP-2	PGC1a acetyl inh
CC(=O)c1cccc(NS(=O)(=O)c2ccc3c(c2)oc(=O)n3C)c1	-2.0	x	207.9*	-6.5	-0.4	8.2
C[C@H](CO)N1C[C@H](C)[C@H](CN(C)C(=O)C2CCCCC2)Oc2ncc(C#CC3CCCC3)cc2C1=O	x	-2.4	0.3[16.7 µM]	-1.1	x	5.7
S=C(Nc1ccc2nc(-c3ccccn3)c(-c3ccccn3)nc2c1)N1CCCCCC1	1.4	-3.0	x	8.4	-3.2	-1.4
O=C(N/N=C/c1ccc([N+](=O)[O-])cc1)c1cc(C2CC2)nc2ccccc12	x	1.0	10.5	-0.9	-8.5	5.1
NC(=S)N=Nc1c(O)[nH]c2ccc(F)cc12	-0.6	1.3	x	6.1	0.9	x
O=C(NCC1COc2ccccc2O1)c1ccccc1 (stereo unspecified)	x	x	-5.9	3.8	-1.1	10.3
Oc1ccc(/C=N/Nc2nccnc2Cl)c(O)c1	-5.2	x	-31.7	-3.4	-1.4	27.6
O=C(Nc1ccccc1F)N1CC2(C1)[C@H](c1ccccc1)[C@H](CO)N2C(=O)CC1CC1	x	-2.7	x	x	x	-7.4
Cc1ccc(C2CC(c3cccs3)=NN2S(=O)(=O)c2ccc(C)cc2)cc1 (stereo unspecified)	-3.6	x	98.1*	x	-2.5	x
CCCn1c(NC(=O)C2CCN(C(=O)c3ccccc3C)CC2)nc2ccccc21	-0.1	2.7	x	-8.3	-2.6	x
NC(=S)N=Nc1c(O)cc(O)c2[nH]c(=O)ccc12	3.2	-0.3	14.4	64.1*	5.3	2.8
Cc1ccc(S(=O)(=O)Nc2ccc3c(c2)CC(=O)N([C@@H](C)CO)C[C@@H](C)[C@@H](CN(C)Cc2ccc(Cl)c(Cl)c2)O3)cc1	x	10.9*	-4.5[16.7 µM]	16.4	x	-3.0
Cc1cc(C(O)c2ncc(-c3ccccc3C)[nH]2)ccc1F (stereo unspecified)	x	0.3	68.0	x	x	4.1
Cc1ccc(S(=O)(=O)Cc2cc(F)c([N+](=O)[O-])cc2[N+](=O)[O-])cc1	47.1*	x	-21.1	-0.5	-1.4	x
c1ccc(-n2nnnc2-c2cccc3ccccc23)cc1	x	7.7	116.1*	x	-0.9	-25.3
Cc1ccnc(NC(=O)c2ccc(Br)s2)c1	63.2*	4.7	x	-25.4	x	0.8
O=C(NCCCn1ccnc1)/C(=C/c1ccc(F)cc1)NC(=O)c1ccccc1	-2.4	1.8	11.6	62.2*	-0.5	x
O=C(NCC[C@@H]1CC[C@H](NS(=O)(=O)c2cccc(F)c2)[C@H](CO)O1)C1CCCCC1	x	0.2	x	-3.2	x	1.9
Cc1ccc(S(=O)(=O)N2CCCCC2CCNC(=O)C(=O)NCc2ccncc2)cc1 (stereo unspecified)	-4.1	2.9	x	x	-1.8	x
Oc1ccc(Cl)c2cccnc12	-0.5	2.8	x	7.5	-1.5	13.7
O=C(COC(=O)CCSc1ccccc1)Nc1ccc(F)cc1Cl	-3.6	-0.6	-21.8	x	-2.1	x
CC(C)C(=O)NC(c1cccs1)c1cc([N+](=O)[O-])c2cccnc2c1O (stereo unspecified)	x	x	-4.3	59.8*	0.7	x
Cc1noc(C)c1NC(=O)Nc1ccc2c(c1)CC(=O)N([C@H](C)CO)C[C@H](C)[C@@H](CN(C)C(=O)Nc1cccc3ccccc13)O2	x	-2.6	-6.7[16.7 µM]	x	x	-0.8
O=C(NNC(=O)c1ccc[nH]1)Nc1cccc(C(F)(F)F)c1	71.0*	0.7	x	1.3	-0.7	3.5
C[C@@H]1CN([C@@H](C)CO)S(=O)(=O)c2ccc(-c3ccncc3)cc2O[C@H]1CN(C)C(=O)C1CCC1	x	-1.3	-0.2[16.7 µM]	x	x	-0.8
SMILES	CAL PDZ FP-1	CFTR F508del cor	miR-122 sensor	ARNT TACC3 PPI	CAL PDZ FP-2	PGC1a acetyl inh
O=C(O)c1cnn2c1C(=O)N(Cc1cccs1)CC2	1.4	0.4	-0.7	-14.0	-0.2	-18.4
O=C(N[C@H]1CC[C@@H](CCn2cc(C3CCCC3)nn2)O[C@H]1CO)c1cccnc1	x	2.9	x	x	x	-5.4
COc1ccc(N2CCN(c3ncnc4scc(-c5ccc(F)cc5)c34)CC2)cc1	-1.7	2.2	-1.4	9.5	0.9	5.7
Cc1ccc2c(c1)CCCN2C(=O)CCc1nc2ccccc2c(=O)[nH]1	-4.3	22.3*	26.8	-1.3	-3.7	7.8
COc1cccc(S(=O)(=O)N[C@H]2CC[C@H](CCn3cc(-c4ccccn4)nn3)O[C@@H]2CO)c1	x	1.7	x	x	x	-3.6
C[C@@H]1CCCCO[C@@H](CN(C)C(=O)Nc2ccc3c(c2)OCO3)[C@H](C)CN([C@@H](C)CO)C(=O)c2cc(NS(=O)(=O)c3cn(C)cn3)ccc2O1	x	0.5	2.0[16.7 µM]	16.9	x	3.0
C[C@@H]1CN([C@@H](C)CO)C(=O)Cc2cc(NC(=O)Nc3ccc(C(F)(F)F)cc3)ccc2O[C@H]1CN(C)C(=O)Nc1ccccc1	x	9.3*	-1.6[16.7 µM]	1.1	x	-7.2
C[C@H](CO)N1C[C@H](C)[C@@H](CN(C)Cc2ccc(Cl)c(Cl)c2)Oc2c(NC(=O)C3CC3)cccc2C1=O	-6.4	-2.9	114.2*[16.7 µM]	-2.2	-0.3	-12.7
Nc1nc(CN2CCCCCC2)nc(Nc2ccc(F)cc2)n1	-5.4	x	-2.6	47.6*	-1.6	-18.8
Cc1nn(-c2ccccc2)c(Cl)c1C(=O)NC1CCCCC1	0.3	-1.7	x	-5.8	-0.8	8.1
CC(C)NC(=O)Nc1ccc2c(c1)C(=O)N([C@@H](C)CO)C[C@@H](C)[C@@H](CN(C)S(=O)(=O)c1ccccc1)OCCCC[C@H](C)O2	x	-3.0	2.3[16.7 µM]	0.2	x	105.0*
COc1ccc(CCN2CC(O)=C(c3nc(C)cs3)C2=N)cc1OC	x	x	129.8*	-10.7	-0.1	x
O=[N+]([O-])c1ccc(Oc2cccc(F)c2)c2ccncc12	-2.5	x	-0.8	-1.7	-1.2	70.6*
Cc1cccc(OCC(=O)NNC(=O)c2ccc3nc[nH]c3c2)c1	x	16.6*	-0.4	2.6	0.1	11.0
CC(OC(=O)c1ccc(Cl)nc1)C(=O)NC(C)(C)C (stereo unspecified)	-2.6	10.2*	-7.2	-3.1	-0.5	x
O=C(N[C@H]1CC[C@@H](CCn2cc(C3CC3)nn2)O[C@@H]1CO)c1cccnc1	x	-2.2	-5.5[16.7 µM]	-17.9	x	-9.0
COc1ccc(S(=O)(=O)N(C)C[C@@H]2OCCCC[C@H](C)Oc3ccc(NC(=O)Nc4ccc5c(c4)OCO5)cc3C(=O)N([C@H](C)CO)C[C@H]2C)cc1	x	-0.3	-3.1[16.7 µM]	21.5	x	-4.1
